Assay outcomes from PubChem BioAssay.
An excerpt weighted towards active compounds, which were near 2% of everything screened.
FGF22 binding: shifts melting point of recombinant human FGF22; Q9HCT0; recombinant FGF22 thermal shift, SYPRO orange fluorescence; percent of sucrose octasulfate shift, DMSO zero; activity (Tm shift, normalised), % at 9.99 µM; 340,000 tested, 1.5% active;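 active means mean Tm shift, scaled 0 neutral to 100 positive control, at about 1.3% or above, every replicate too, limit read from the data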
ABCB6 inh MLPCN: blocks the human ABCB6 transporter; 360,000 tested, 0.19% active; K562-ABCB6 porphyrin accumulation, flow cytometry, 1 h; active compounds read low; AID 602162; Q9NP58; fluorescence ratio to DMSO, % at 10 µM;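 active means fluorescence ratio to DMSO below 75%, the collection mean minus 3 SD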;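 further: signal is porphyrin accumulated inside mitochondria; 100% equals median channel fluorescence of DMSO control wells; lower ratio means ABCB6 inhibition with less porphyrin fluorescence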
Exocytosis inh: lytic granule exocytosis inhibition; 360,000 tested, 0.66% active; inhibition, % at 10 µM; TALL-104 LAMP-1 surface exposure, flow cytometry; cells stimulated with thapsigargin and PMA;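 active means inhibition above about 55%, limit read from the data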
DAGLB inhibitor: diacylglycerol lipase beta (human) inhibition. Q8NCG7. HEK293T DAGLB membrane lysate, EnzChek fluorogenic substrate. inhibition, % at 5.17 µM. 340,000 tested, 0.059% active. AID 504411; in the data active means inhibition above about 34%;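 further: 0% = enzyme with vehicle and 100% = wells lacking enzyme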
VLA-4 inh: inhibition in a human VLA-4 binding assay; P13612; inhibition, % (about 7 µM as worked out from the volumes in the protocol); 330,000 tested, 0.2% active; VLA-4 expressing cells, ligand binding flow cytometry; in the data active means inhibition above about 50%
Target sequence (P13612 whole entry, looked up): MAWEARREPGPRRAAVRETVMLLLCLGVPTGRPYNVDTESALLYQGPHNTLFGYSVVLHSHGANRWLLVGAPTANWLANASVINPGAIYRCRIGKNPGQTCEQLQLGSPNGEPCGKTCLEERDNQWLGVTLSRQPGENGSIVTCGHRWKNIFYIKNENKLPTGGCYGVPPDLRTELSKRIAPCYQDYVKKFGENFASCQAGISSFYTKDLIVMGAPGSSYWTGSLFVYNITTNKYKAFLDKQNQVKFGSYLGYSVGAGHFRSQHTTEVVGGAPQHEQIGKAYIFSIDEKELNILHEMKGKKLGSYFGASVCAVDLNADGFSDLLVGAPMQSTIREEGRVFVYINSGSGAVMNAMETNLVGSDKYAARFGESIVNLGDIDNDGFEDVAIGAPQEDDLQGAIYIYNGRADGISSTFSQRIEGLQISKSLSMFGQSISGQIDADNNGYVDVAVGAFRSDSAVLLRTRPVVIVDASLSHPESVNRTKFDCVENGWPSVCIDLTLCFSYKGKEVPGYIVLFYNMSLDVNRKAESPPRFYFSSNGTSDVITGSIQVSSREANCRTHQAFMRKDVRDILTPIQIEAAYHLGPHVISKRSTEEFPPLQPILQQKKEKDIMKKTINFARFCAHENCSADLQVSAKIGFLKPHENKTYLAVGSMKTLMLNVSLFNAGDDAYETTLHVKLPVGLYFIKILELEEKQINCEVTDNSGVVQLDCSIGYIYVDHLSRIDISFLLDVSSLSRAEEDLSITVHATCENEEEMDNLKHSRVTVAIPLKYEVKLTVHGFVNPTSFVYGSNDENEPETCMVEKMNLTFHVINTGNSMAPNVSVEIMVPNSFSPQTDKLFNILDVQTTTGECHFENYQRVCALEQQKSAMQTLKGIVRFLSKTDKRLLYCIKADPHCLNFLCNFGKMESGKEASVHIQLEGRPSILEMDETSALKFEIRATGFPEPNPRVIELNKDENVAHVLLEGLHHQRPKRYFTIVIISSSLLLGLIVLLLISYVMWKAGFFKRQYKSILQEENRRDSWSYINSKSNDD
MT1-MMP act inh: blocks activation of human MT1-MMP; P50281; HT1080 RFP-PRO-GFP cells, GFP/RFP ratio fluorescence, overnight; percent of plate control window, DMSO zero; GFP/RFP ratio change, % at 20 µM; 360,000 tested, 0.061% active;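 active means GFP/RFP ratio change of at least 30% with cell ATP level not reduced by more than half and red fluorescence within 50% of control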
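Assay system – RFP-PRO-GFP reporter HT1080 cells · Compound dosing – single dose of 20 µM compound, 1% DMSO final · Incubation – overnight compound exposure at 37 °C · Measure – GFP/RFP fluorescence ratio · Benchmarks – DMSO wells and RFP-L50D-GFP cells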
An asterisk follows results filed as active; / = not tested or not shown.

SMILES	FGF22 binding	ABCB6 inh MLPCN	Exocytosis inh	DAGLB inhibitor	VLA-4 inh	MT1-MMP act inh
Cc1ccc(-n2c(O)c(/C=N/N3CCCCC3c3cccnc3)c(=O)[nH]c2=S)cc1 (stereo not given)	43.5*	102.0	7.8	-1.7	12.4	-9.5
COc1ccc(C#Cc2ccc([C@@H]3[C@H](CO)N4CCCCN(C(=O)Cc5cccnc5)C[C@@H]34)cc2)cc1	-0.1	/	/	/	/	/
CCN1/C(=C/C=C/C2=[N+](CC)c3ccccc3C2(C)C)C(C)(C)c2ccccc21	0.2	/	69.1*	-78.0	/	15.3
NS(=O)(=O)OC(CCc1ccccc1)C(Cl)(Cl)Cl (stereo not given)	44.5*	97.0	-16.8	-3.1	1.1	4.8
Cc1ccc2c(c1)C1CN(C)CCC1N2C(=O)c1cn(-c2ccccc2)nc1-c1ccccc1 (stereo not given)	1.6*	101.0	9.8	-1.1	25.2	-13.1
Cc1cc(C)cc(N2C(=O)NC(=O)/C(=C/c3cccn3-c3ccc(Cl)cc3)C2=O)c1	-0.4	91.0	13.4	18.6	9.8	4.3
COC(=O)[C@H]1N[C@H]2c3ccc(C4=CCCC4)c(=O)n3C[C@H]2[C@@H]1CO	0.0	/	/	/	/	/
Cc1cccc(N2C(=O)NC(=O)/C(=C\c3cccn3-c3ccc(Cl)cc3)C2=O)c1	/	107.0	73.0*	25.1	5.9	14.1
C/C(=N\N1CCCCCC1)c1c(O)n(-c2ccc(C)cc2)c(=O)[nH]c1=O	43.6*	98.0	-2.0	0.8	-5.7	4.5
O=C(Cc1ccccc1)N1C[C@H]2[C@@H](c3ccccc31)[C@H](CO)N2Cc1ccccc1	-0.5	/	/	/	/	/
CC(C)CCNC(=O)c1c(N)n(Cc2ccc3c(c2)OCO3)c2nc3ccccc3nc12	/	94.0	56.4*	1.8	7.5	-33.3
CC(C)OC(=O)Nc1ccc(N=C(N)N[N+](=O)[O-])cc1	43.3*	99.0	-0.4	-0.3	10.7	5.3
Cc1ccccc1C(=O)N1Cc2ccccc2-n2nncc2C1	-0.2	92.0	-1.4	1.5	/	1.3
O=c1[nH]c(O)c(/C=C2/C=CC(c3cc(Cl)ccc3Cl)=N2)c(=O)[nH]1	-0.1	112.0	91.6*	13.7	-33.4	-40.6
COC(=O)C1=C(C(=O)OC)SC2(S1)C(C(=O)OC)=C(C(=O)OC)Sc1c2ssc1=O	-0.5	106.0	100.1*	8.3	/	-3.6
COc1cccc(-c2ccc([C@H]3[C@@H](CO)N4CCCCN(C(=O)Cc5ccncc5)C[C@@H]34)cc2)c1	0.4	/	/	/	/	/
Cc1ccc(N2C(=O)NC(=O)/C(=C\C=C\c3ccco3)C2=O)cc1	40.6	100.0	89.9*	0.7	17.9	-31.6
O=C1/C(=C\c2cc3c(cc2Cl)OCO3)N2CCC1CC2	/	98.0	3.1	-4.2	14.4	-4.3
O=C1C(=O)c2ccccc2-c2ccccc21	-0.5	105.0	84.7*	-31.8	-12.6	-21.9
O=C(Cc1ccccn1)N1CC2(C1)[C@H](c1ccccc1)[C@@H](CO)N2Cc1ccccn1	1.0	/	/	/	/	/
COc1ccc(NC(c2ccccc2F)P(=O)(Oc2ccccc2)Oc2ccccc2)cc1 (stereo not given)	44.3*	97.0	-1.0	1.1	15.8	-9.0
CCOC(=O)C1(CCOc2ccccc2)CCN(Cc2cccc(O)c2)CC1	0.0	100.0	90.5*	-3.4	-1.1	-11.2
CCCCn1c(O)c(/C=N/N2CCCCC2c2cccnc2)c(=O)[nH]c1=S (stereo not given)	/	93.0	-0.6	3.2	2.2	-2.5
Cc1ccccc1-c1ccc([C@H]2[C@@H](CO)N3CCCCN(C(=O)Cc4ccccn4)C[C@@H]23)cc1	-0.3	/	/	/	/	/
O=C1NC(=O)N(CCc2ccc(F)cc2)C(=O)/C1=C\C=C\c1ccccc1	-0.1	93.0	66.0*	6.0	/	-34.1
SMILES	FGF22 binding	ABCB6 inh MLPCN	Exocytosis inh	DAGLB inhibitor	VLA-4 inh	MT1-MMP act inh
O=C1CNC[C@H]2[C@@H](c3ccc(Br)cc3)[C@@H](CO)N12	-0.1	/	/	/	/	/
CCOC(=O)[C@@H]1[C@@H]2NC(=S)N(C)[C@@]1(C)Oc1ccccc12	0.2	/	/	/	/	/
COc1ccccc1N1C(=O)NC(=O)/C(=C/c2ccc3c(c2)Cc2ccccc2-3)C1=O	43.5*	106.0	-1.5	-1.0	5.6	-1.9
O=C1CNC[C@@H]2[C@@H](c3ccc(Br)cc3)[C@@H](CO)N12	0.1	/	/	/	/	/
O=C(N/N=C/c1c(O)n(C2CC2)c(=S)[nH]c1=O)c1ccccc1O	/	101.0	0.1	2.3	-4.6	7.7
CCOC(=O)c1c(-n2c(C)cc(/C=C3\C(=O)NC(=O)N(C)C3=O)c2C)sc2c1CCCC2	/	94.0	56.9*	0.2	13.2	-13.0
Cc1ccc(/C=C2\C(=O)NC(=O)N(CCc3ccc(F)cc3)C2=O)s1	0.2	100.0	92.2*	7.6	13.3	-1.4
CN(C)c1ccc(/C=C/C=C2/C(=O)NC(=O)N(c3ccccc3)C2=O)cc1	43.5*	237.0	5.9	7.9	/	8.4
O=C(NCCO)c1nsnc1NCCCl	43.3*	100.0	-1.5	-0.1	6.1	-0.8
Cc1ccc2c(c1)C1CN(C)CCC1N2C(=O)c1cccnc1Cl (stereo not given)	0.1	102.0	16.5	-3.0	9.6	-2.3
O=C(Cc1cccnc1)N1CCCCN2[C@H](C1)[C@@H](c1ccc(C#CC3(O)CCCC3)cc1)[C@@H]2CO	0.7	/	/	/	/	/
Cc1ccc(N2C(=O)NC(=O)/C(=C\C=C\c3ccco3)C2=O)cc1C	0.0	92.0	58.6*	5.8	38.3	-8.4
O=C1NC(=O)N(Cc2ccc(F)cc2)C(=O)/C1=C/c1cccs1	0.1	99.0	56.0*	12.1	44.6	14.6
Cc1cccc(N2C(=O)NC(=O)/C(=C\C=C\c3ccco3)C2=O)c1	0.1	94.0	28.3	1.5	44.3	-35.5
COC(=O)[C@@H]1[C@@H](CO)[C@@H]2Cn3c(cccc3=O)[C@H]1N2C(=O)C1CCCC1	-0.6	/	/	/	/	/
O=C(c1cccnc1)N1Cc2ccccc2-n2nncc2C1	43.6*	106.0	-2.3	1.6	/	5.8
COc1ccc(-[n+]2c(-c3ccccc3)cc(-c3ccc(C)cc3)cc2-c2ccccc2)cc1	0.0	98.0	74.4*	-2.2	-25.5	-1.8
O=C1C(=O)c2cccc3cccc1c23	-0.1	100.0	1.6	1.0	15.1	1.4
CC12CCC3C(CC=C4CC5(CCC43C)OCCO5)C1CCC2=O (stereo not given)	44.4*	94.0	-0.2	-2.0	0.0	-0.5
CC(C)NC(=O)N1[C@@H]2c3ccc(-c4cccc(C(=O)N(C)C)c4)c(=O)n3C[C@H]1[C@H](CO)[C@H]2C(=O)O	-0.3	/	/	/	/	/
COC(=O)[C@H]1[C@H](CO)[C@H]2Cn3c(ccc(-c4ccc(OC)cc4)c3=O)[C@@H]1N2C(=O)c1ccccc1F	-0.2	/	/	/	/	/
